In brackets after ≈: the same amount, converted by molar mass.
What was measured:
Format in all cases: functional
Staphylococcus aureus [1] = assay: Antibacterial activity against Staphylococcus aureus 209PJC-1
Procedure, shortened: (§1)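 Twofold agar dilution on Mueller-Hinton agar (pH 7.4). Inocula of approximately 10⁶ colony-forming units; growth read after 20-h incubation at 37 °C. MIC is given in micrograms per milliliter.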

Escherichia coli [2] = assay: Antibacterial activity against Escherichia coli NIHJ JC-2; procedure, shortened: as §1
Pseudomonas aeruginosa [3] = assay: Antibacterial activity against Pseudomonas aeruginosa Tsuchijima; procedure, shortened: as §1
Staphylococcus aureus [4] = assay: Median effective dose against Staphylococcus aureus 50774 causing systemic infections
Procedure, shortened: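 Systemic infection given iv with S. aureus 50774 (5×10^8 cells) to male Std-ddY mice (20 ± 2 g), 10 or more per group. Oral dosing of compound suspended in 0.2% sodium carboxymethylcellulose at 0 and 6 h postinfection. ED50 in mg/kg from survival scored after 2 weeks.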

Escherichia coli [5] = assay: Median effective dose against Escherichia coli P-5101 causing systemic infections.
Procedure, shortened: (§2)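 Male Std-ddY mice (20 ± 2 g), groups of 10 or more, infected ip with E. coli P-5101 (9×10^6 cells). Compounds were suspended in 0.2% sodium carboxymethylcellulose and dosed orally at 0 and 6 h postinfection. Survival was scored after 1 week and the ED50 derived in mg/kg.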

Pseudomonas aeruginosa [6] = assay: Median effective dose against Pseudomonas aeruginosa 12 causing systemic infections
Procedure, shortened: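 Male Std-ddY mice (20 ± 2 g), groups of 10 or more, infected ip with P. aeruginosa 12 (4×10^3 cells). Compounds were suspended in 0.2% sodium carboxymethylcellulose and given orally at 0 and 6 h postinfection. Survival was scored after 1 week and the ED50 derived in mg/kg.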

Escherichia coli [7] = assay: Median effective dose against Escherichia coli P-5101 causing systemic infections; procedure, shortened: as §2

SMILES | MIC (Staphylococcus aureus [1]) | MIC (Escherichia coli [2]) | MIC (Pseudomonas aeruginosa [3]) | ED50 (Staphylococcus aureus [4]) | ED50 (Escherichia coli [5]) | ED50 (Pseudomonas aeruginosa [6]) | ED50 (Escherichia coli [7])
CCn1cc(C(=O)O)c(=O)c2cc(F)c(N3CCCCCCC3)nc21 | 12.5 µg/mL (≈ 36 µM) | 25 µg/mL (≈ 72 µM) | > 100 µg/mL |  |  |  | 
CCCCN1CCN(c2nc3c(cc2F)c(=O)c(C(=O)O)cn3CC)CC1 | 3.13 µg/mL (≈ 8.31 µM) | 3.13 µg/mL (≈ 8.31 µM) | 25 µg/mL (≈ 66.4 µM) |  |  |  | 
CCn1cc(C(=O)O)c(=O)c2cc(C#N)c(N3CCCC3)nc21 | 3.13 µg/mL (≈ 10 µM) | 12.5 µg/mL (≈ 40 µM) | 25 µg/mL (≈ 80 µM) |  |  |  | 
CCn1cc(C(=O)O)c(=O)c2cc(N)c(N3CCCC3)nc21 | > 100 µg/mL | > 100 µg/mL | > 100 µg/mL |  |  |  | 
CCn1cc(C(=O)O)c(=O)c2cc([N+](=O)[O-])c(N3CCNCC3)nc21 | 6.25 µg/mL (≈ 18 µM) | 6.25 µg/mL (≈ 18 µM) | 25 µg/mL (≈ 72 µM) |  |  |  | 
CCn1cc(C(=O)O)c(=O)c2ccc(C)nc21 [NALIDIXIC ACID] |  | 1.56 µg/mL (≈ 6.72 µM) | 50 µg/mL (≈ 215 µM) |  |  |  | 
CCn1cc(C(=O)O)c(=O)c2cc(F)c(N3CCN(c4ccccc4)CC3)nc21 | 6.25 µg/mL (≈ 15.8 µM) | 12.5 µg/mL (≈ 31.5 µM) | > 100 µg/mL |  |  |  | 
CCn1cc(C(=O)O)c(=O)c2ccc(N3CCN(C)CC3)nc21 | 25 µg/mL (≈ 79 µM) | 6.25 µg/mL (≈ 19.8 µM) | 25 µg/mL (≈ 79 µM) |  |  |  | 
CCn1cc(C(=O)O)c(=O)c2cc(C#N)c(N3CCN(C)CC3)nc21 | 12.5 µg/mL (≈ 36.6 µM) | 1.56 µg/mL (≈ 4.57 µM) | 12.5 µg/mL (≈ 36.6 µM) |  |  |  | 
CCn1cc(C(=O)O)c(=O)c2ccc(N3CCCC3)nc21 | 12.5 µg/mL (≈ 43.5 µM) | 25 µg/mL (≈ 87 µM) | > 100 µg/mL |  |  |  | 
CCn1cc(C(=O)O)c(=O)c2cc([N+](=O)[O-])c(N3CCCC3)nc21 | 25 µg/mL (≈ 75.2 µM) | 100 µg/mL (≈ 301 µM) | > 100 µg/mL |  |  |  | 
CCn1cc(C(=O)O)c(=O)c2cc(Cl)c(N3CCN(C)CC3)nc21 | 6.25 µg/mL (≈ 17.8 µM) | 1.56 µg/mL (≈ 4.45 µM) | 12.5 µg/mL (≈ 35.6 µM) |  |  |  | 
CCn1cc(C(=O)O)c(=O)c2cc(F)c(N3CCN(C(C)=O)CC3)nc21 | 3.13 µg/mL (≈ 8.64 µM) | 3.13 µg/mL (≈ 8.64 µM) | 50 µg/mL (≈ 138 µM) |  |  |  | 
CCn1cc(C(=O)O)c(=O)c2cc(N)c(N3CCNCC3)nc21 | > 100 µg/mL | 3.13 µg/mL (≈ 9.86 µM) | 6.25 µg/mL (≈ 19.7 µM) |  |  |  | 
CCn1cc(C(=O)O)c(=O)c2cc(F)c(N3CCCCCC3)nc21 | 3.13 µg/mL (≈ 9.39 µM) | 6.25 µg/mL (≈ 18.7 µM) | 50 µg/mL (≈ 150 µM) |  |  |  | 
CCn1cc(C(=O)O)c(=O)c2cc(F)c(N3CCNC(=O)C3)nc21 | 6.25 µg/mL (≈ 18.7 µM) | 0.78 µg/mL (≈ 2.33 µM) | 12.5 µg/mL (≈ 37.4 µM) |  |  |  | 
CCn1cc(C(=O)O)c(=O)c2cc(C#N)c(N3CCNCC3)nc21 | 6.25 µg/mL (≈ 19.1 µM) | 1.56 µg/mL (≈ 4.77 µM) | 6.25 µg/mL (≈ 19.1 µM) |  |  |  | 
CCn1cc(C(=O)O)c(=O)c2cc(F)c(N)nc21 | > 100 µg/mL | 1.56 µg/mL (≈ 6.21 µM) | 50 µg/mL (≈ 199 µM) |  |  |  | 
CCn1cc(C(=O)O)c(=O)c2cc([N+](=O)[O-])c(N3CCN(C)CC3)nc21 | 12.5 µg/mL (≈ 34.6 µM) | 3.13 µg/mL (≈ 8.66 µM) | 50 µg/mL (≈ 138 µM) |  |  |  | 
CCn1cc(C(=O)O)c(=O)c2cc(F)c(N3CCN(C=O)CC3)nc21 | 3.13 µg/mL (≈ 8.99 µM) | 1.56 µg/mL (≈ 4.48 µM) | 12.5 µg/mL (≈ 35.9 µM) |  |  |  | 
CCn1cc(C(=O)O)c(=O)c2cnc(N3CCNCC3)nc21 [PIPEMIDIC ACID] | 6.25 µg/mL (≈ 20.6 µM) |  | 6.25 µg/mL (≈ 20.6 µM) |  |  | 70.8 mg/kg | 12.8 mg/kg
CCn1cc(C(=O)O)c(=O)c2cc(N)c(N3CCN(C)CC3)nc21 | 25 µg/mL (≈ 75.4 µM) | 1.56 µg/mL (≈ 4.71 µM) | 12.5 µg/mL (≈ 37.7 µM) |  |  |  | 
CCn1cc(C(=O)O)c(=O)c2cc(F)c(NCCN)nc21 | 25 µg/mL (≈ 85 µM) | 6.25 µg/mL (≈ 21.2 µM) | 50 µg/mL (≈ 170 µM) |  |  |  | 
O=C(O)c1cn(C(F)F)c2nc(N3CCNCC3)c(F)cc2c1=O | 6.25 µg/mL (≈ 18.3 µM) | 0.78 µg/mL (≈ 2.28 µM) | 6.25 µg/mL (≈ 18.3 µM) |  |  |  | 
CCn1cc(C(=O)O)c(=O)c2cc(Cl)c(N3CCCC3)nc21 | 12.5 µg/mL (≈ 38.8 µM) | > 100 µg/mL | > 100 µg/mL |  |  |  | 

The next lines start with results.

MIC (Staphylococcus aureus [1]) | MIC (Escherichia coli [2]) | MIC (Pseudomonas aeruginosa [3]) | SMILES | ED50 (Staphylococcus aureus [4]) | ED50 (Escherichia coli [5]) | ED50 (Pseudomonas aeruginosa [6]) | ED50 (Escherichia coli [7])
1.56 µg/mL (≈ 4.3 µM) | 1.56 µg/mL (≈ 4.3 µM) | 12.5 µg/mL (≈ 34.5 µM) | CCCN1CCN(c2nc3c(cc2F)c(=O)c(C(=O)O)cn3CC)CC1 |  |  |  | 
3.13 µg/mL (≈ 9.42 µM) | 0.2 µg/mL (≈ 0.602 µM) | 0.78 µg/mL (≈ 2.35 µM) | C=Cn1cc(C(=O)O)c(=O)c2cc(F)c(N3CCN(C)CC3)nc21 | 10.5 mg/kg | 1.1 mg/kg | 3.7 mg/kg | 
0.78 µg/mL (≈ 2.21 µM) | 0.2 µg/mL (≈ 0.568 µM) | 1.56 µg/mL (≈ 4.43 µM) | CN1CCN(c2nc3c(cc2F)c(=O)c(C(=O)O)cn3CCF)CC1 |  |  |  | 
0.39 µg/mL (≈ 1.28 µM) | 1.56 µg/mL (≈ 5.11 µM) | 3.13 µg/mL (≈ 10.3 µM) | CCn1cc(C(=O)O)c(=O)c2cc(F)c(N3CCCC3)nc21 |  |  |  | 
1.56 µg/mL (≈ 4.62 µM) | 3.13 µg/mL (≈ 9.28 µM) | 12.5 µg/mL (≈ 37.1 µM) | CCn1cc(C(=O)O)c(=O)c2cc(F)c(N3CCSCC3)nc21 |  |  |  | 
0.78 µg/mL (≈ 2.44 µM) | 0.2 µg/mL (≈ 0.624 µM) | 0.78 µg/mL (≈ 2.44 µM) | CCn1cc(C(=O)O)c(=O)c2cc(F)c(N3CCNCC3)nc21 [ENOXACIN] |  |  |  | 
0.78 µg/mL (≈ 2.44 µM) | 6.25 µg/mL (≈ 19.6 µM) | 12.5 µg/mL (≈ 39.1 µM) | CCn1cc(C(=O)O)c(=O)c2cc(F)c(N3CCCCC3)nc21 |  |  |  | 
1.56 µg/mL (≈ 4.86 µM) | 3.13 µg/mL (≈ 9.74 µM) | 6.25 µg/mL (≈ 19.5 µM) | CCn1cc(C(=O)O)c(=O)c2cc(F)c(N3CCOCC3)nc21 |  |  |  | 
0.78 µg/mL (≈ 1.9 µM) | 6.25 µg/mL (≈ 15.2 µM) | 12.5 µg/mL (≈ 30.5 µM) | CCn1cc(C(=O)O)c(=O)c2cc(F)c(N3CCN(Cc4ccccc4)CC3)nc21 |  |  |  | 
0.78 µg/mL (≈ 2.24 µM) | 0.78 µg/mL (≈ 2.24 µM) | 3.13 µg/mL (≈ 8.98 µM) | CCN1CCN(c2nc3c(cc2F)c(=O)c(C(=O)O)cn3CC)CC1 |  |  |  | 
1.56 µg/mL (≈ 4.14 µM) | 3.13 µg/mL (≈ 8.31 µM) | 25 µg/mL (≈ 66.4 µM) | CCC(C)N1CCN(c2nc3c(cc2F)c(=O)c(C(=O)O)cn3CC)CC1 (configuration not stated) |  |  |  | 
1.56 µg/mL (≈ 4.67 µM) | 0.78 µg/mL (≈ 2.33 µM) | 1.56 µg/mL (≈ 4.67 µM) | CCn1cc(C(=O)O)c(=O)c2cc(F)c(N3CCCNCC3)nc21 |  |  |  | 
0.39 µg/mL (≈ 1.15 µM) | 0.2 µg/mL (≈ 0.591 µM) | 0.78 µg/mL (≈ 2.31 µM) | O=C(O)c1cn(CCF)c2nc(N3CCNCC3)c(F)cc2c1=O |  |  |  | 

From ChEMBL document CHEMBL1122582, “Pyridonecarboxylic acids as antibacterial agents. 2. Synthesis and structure-activity relationships of 1,6,7-trisubstituted 1,4-dihydro-4-oxo-1,8-naphthyridine-3-carboxylic acids, including enoxacin, a new antibacterial agent” (J Med Chem, 1984)
